Measured values taken from ChEMBL document CHEMBL4706497, “The structure-based optimization of δ-sultone-fused pyrazoles as selective BuChE inhibitors” (Eur J Med Chem, 2020).
Calls of active or inactive are those of the source. No cut-off for these calls is given here.

Assays:
Cholinesterase [1] = molecular target: T1, Cholinesterase (Equus caballus, UniProt P81908); assay: Inhibition of equine serum BuChE using butyrylthiocholine iodide as substrate preincubated with enzyme for 20 mins followed by addition of substrate and measured after 20 mins by DTNB reagent based Ellman's method; type: cell-free
Outline: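 Enzyme at 0.036 U/mL in 0.1 M phosphate buffer pH 8, preincubated with inhibitor 20 min at 37 °C. Then 0.5 mM butyrylthiocholine iodide and 0.35 mM DTNB added, and A410 read after 20 min. IC50 taken graphically from log concentration vs % inhibition curves. Mean ± SEM of at least three independent experiments.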

[2] = Antioxidant activity assessed as free radical scavenging activity at 100 uM measured after 2 hrs under dark conditions by DPPH assay relative to control; type: functional
Outline: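 Each compound at 100 μM mixed with DPPH (140 μM) and incubated 2 h in the dark at 37 °C. Absorbance read at 520 nm. Reduction percentage = (1 − A_C/A₀) × 100%, with A_C and A₀ the absorbance with and without compound. Ascorbic acid served as standard.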

[3] = molecular target: Acetylcholinesterase (AChE) (Electrophorus electricus, UniProt O42275); assay: Inhibition of recombinant electric eel AChE using acetylthiocholine iodide as substrate at 20 uM preincubated with enzyme for 20 mins followed by addition of substrate and measured after 20 mins by DTNB reagent based Ellman's method; conditions: probe acetylthiocholine iodide, time 40 min
Outline: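 Enzyme at 0.036 U/mL in 0.1 M phosphate buffer pH 8, preincubated 20 min at 37 °C with compound at 20 μM. Then 0.35 mM acetylthiocholine iodide and 0.35 mM DTNB added, and A410 read after 20 min. Percent inhibition compared with a no-inhibitor control.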

[4] = Octanol/Water partition coefficient, log P of the compound in PBS buffer at pH7.4 measured after 48 hrs by shake flask method; type: physicochemical; conditions: pH 7.4
Outline: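 Shake-flask partition between equal volumes of n-octanol and PBS pH 7.4, pre-saturated by sonication and standing 24 h. Compound added, vessel sealed and shaken at 37 °C for 48 h to equilibrate, then phases analysed by HPLC.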

L02 [5] = assay: Cytotoxicity against human L02 cells assessed as reduction in cell viability at 50 uM measured after 24 hrs by MTT assay; type: cell-based; conditions: l02, 24 h
Outline: (§1)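 HepG2 and LO2 cells grown in DMEM with 10% FBS, penicillin/streptomycin, 37 °C, 5% CO2. Cells seeded at 1×10^4/well, cultured 24 h, then exposed 24 h to compound diluted in DMEM (range 1–50 μM). MTT 0.5 mg/mL added for 4 h, formazan dissolved in DMSO, OD read at 492 nm. Viability is given relative to medium-only blank (100%); three independent experiments.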

[6] = Neuroprotective activity against H2O2 induced cytotoxicity in […] cells assessed as cell viability at 25 uM preincubated for 3 hrs followed by addition of H2O2 measured after 24 hrs by MTT assay; type: functional; conditions: PC-12, time 27 hrs, read-out: Activity
Outline: (§2)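 PC12 cells seeded at 1×10^4/well and incubated overnight. Pretreated 3 h with compound (1–25 µM), then medium replaced with fresh medium containing compound plus 100 µM H2O2 for a further 24 h. Viability read by MTT (0.5 mg/mL, 4 h), formazan dissolved in DMSO, OD at 492 nm, corrected for blank.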

[7] = molecular target: Cholinesterase (Equus caballus) (UniProt P81908); assay: Reversible inhibition of equine serum BChE using butyrylthiolcholine iodide as substrate at 0.02 to 0.08 uM by Lineweaver-Burk plot analysis; type: cell-free; conditions: dose 0.02-0.08 µM
Outline: (§3)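 Run under the standard Ellman conditions (0.036 U/mL enzyme, pH 8, 37 °C). Six butyrylthiocholine concentrations (0.1–1 mM) crossed with inhibitor at 0, 0.02, 0.04 and 0.08 μM. Lineweaver-Burk plots and secondary plots used for mode of inhibition and Ki. Reversibility tested by varying enzyme at 0–0.72 U/mL at each inhibitor concentration.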

PC-12 = assay: Neuroprotective activity against H2O2 induced cytotoxicity in […] cells assessed as cell viability preincubated for 3 hrs followed by addition of H2O2 measured after 24 hrs by MTT assay; type: functional, cell-based; conditions: dose 6.25-25 µM, time 27.0 hrs; outline: as §2
HepG2 [8] = assay: Cytotoxicity against human HepG2 cells assessed as reduction in cell viability at 50 uM measured after 24 hrs by MTT assay; type: cell-based; conditions: hepg2, 24 h; outline: as §1
HepG2 [9] = assay: Cytotoxicity against human HepG2 cells assessed as reduction in cell viability at 10 to 25 uM measured after 24 hrs by MTT assay; type: cell-based; conditions: hepg2, 24 h, dose 10-25 µM; outline: as §1
[10] = Neuroprotective activity against H2O2 induced cytotoxicity in […] cells assessed as cell viability at […] uM preincubated for 3 hrs followed by addition of H2O2 measured after 24 hrs by MTT assay; type: functional; conditions: PC-12, time 27 hrs, read-out: Activity
[11] = Selectivity for equine serum BuChE over recombinant electric eel AChE
Cholinesterase [12] = molecular target: T1, Cholinesterase; assay: Mixed inhibition of equine serum BChE using butyrylthiolcholine iodide as substrate by Lineweaver-Burk plot analysis; type: cell-free; outline: as §3
L02 [13] = assay: Cytotoxicity against human L02 cells assessed as reduction in cell viability at 10 to 25 uM measured after 24 hrs by MTT assay; type: cell-based; conditions: l02, 24 h, dose 10-25 µM; outline: as §1

T1 sequence (P81908 whole entry): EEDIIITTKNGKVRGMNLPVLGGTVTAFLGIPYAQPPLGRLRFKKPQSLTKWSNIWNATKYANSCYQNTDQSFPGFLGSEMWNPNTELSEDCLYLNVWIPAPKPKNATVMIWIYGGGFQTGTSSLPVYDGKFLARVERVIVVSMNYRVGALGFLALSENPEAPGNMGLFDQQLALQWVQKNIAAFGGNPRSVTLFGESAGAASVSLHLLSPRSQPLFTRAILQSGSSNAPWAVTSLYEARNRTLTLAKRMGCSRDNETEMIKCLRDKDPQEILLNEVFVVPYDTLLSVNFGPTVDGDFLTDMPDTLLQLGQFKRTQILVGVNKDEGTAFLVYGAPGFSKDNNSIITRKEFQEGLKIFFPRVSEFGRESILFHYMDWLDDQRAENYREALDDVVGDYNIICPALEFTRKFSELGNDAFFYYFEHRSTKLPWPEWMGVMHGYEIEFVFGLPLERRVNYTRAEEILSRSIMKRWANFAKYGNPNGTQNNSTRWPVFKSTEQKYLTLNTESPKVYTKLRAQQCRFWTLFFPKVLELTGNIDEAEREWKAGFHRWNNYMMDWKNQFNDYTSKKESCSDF
Sequence of Acetylcholinesterase (AChE) (O42275 whole entry): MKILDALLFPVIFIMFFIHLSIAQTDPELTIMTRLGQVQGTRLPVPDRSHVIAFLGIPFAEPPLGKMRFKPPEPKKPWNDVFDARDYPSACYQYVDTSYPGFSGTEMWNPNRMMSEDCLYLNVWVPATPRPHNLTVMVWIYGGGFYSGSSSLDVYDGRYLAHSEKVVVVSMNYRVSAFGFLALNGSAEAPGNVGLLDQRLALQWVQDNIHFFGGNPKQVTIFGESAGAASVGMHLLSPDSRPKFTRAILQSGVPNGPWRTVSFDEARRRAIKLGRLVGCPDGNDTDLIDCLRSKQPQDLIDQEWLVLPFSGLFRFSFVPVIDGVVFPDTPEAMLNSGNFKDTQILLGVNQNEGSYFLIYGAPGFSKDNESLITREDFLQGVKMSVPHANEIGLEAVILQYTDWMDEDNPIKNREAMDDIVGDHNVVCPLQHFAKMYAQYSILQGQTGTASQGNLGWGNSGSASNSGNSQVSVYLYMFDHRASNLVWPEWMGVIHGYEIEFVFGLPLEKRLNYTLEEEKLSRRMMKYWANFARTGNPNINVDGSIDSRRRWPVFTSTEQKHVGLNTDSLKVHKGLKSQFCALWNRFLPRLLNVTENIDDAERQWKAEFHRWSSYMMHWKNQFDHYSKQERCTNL
Sequence of Cholinesterase (Equus caballus) (P81908 whole entry): as the sequence (P81908 whole entry) above

Structure (SMILES)	IC50 (Cholinesterase [1])	inhibition [2]	further results
CN(Cc1ccc(Br)cc1)Cc1nn(-c2ccccc2F)c2c1CCS(=O)(=O)O2	70 nM	0.2%	inhibition at 20 min, 20 µM [3]: 33.6%
COCCN(Cc1ccc(Cl)cc1)Cc1nn(-c2ccccc2F)c2c1CCS(=O)(=O)O2	90 nM	3.6%	
O=S1(=O)CCc2c(C3CC3)nn(-c3ccccc3F)c2O1	140 nM		logD at 48 h [4]: 2.09
O=S1(=O)CCc2c(-c3ccc(Cl)cc3)nn(-c3ccccc3Cl)c2O1	1580 nM		
O=S1(=O)CCc2c(CCl)nn(-c3ccccc3F)c2O1	190 nM		
COc1ccc(-c2nn(-c3ccc(Cl)cc3)c3c2CCS(=O)(=O)O3)cc1	8780 nM		
CCN(Cc1ccc(F)cc1)Cc1nn(-c2ccccc2F)c2c1CCS(=O)(=O)O2	70 nM	0.6%	
CN(Cc1ccc(F)cc1)Cc1nn(-c2ccccc2F)c2c1CCS(=O)(=O)O2	40 nM	5.7%	
CCN(Cc1ccccc1)Cc1nn(-c2ccccc2F)c2c1CCS(=O)(=O)O2	80 nM	1.8%	logD at 48 h [4]: 2
O=S1(=O)CCc2c(CN(CCO)Cc3cccc(Br)c3)nn(-c3ccccc3F)c2O1	330 nM	0.8%	
O=S1(=O)CCc2c(CN(CCO)Cc3cccc(Cl)c3)nn(-c3ccccc3F)c2O1	190 nM	4.7%	
CN1CCN(Cc2nn(-c3ccccc3F)c3c2CCS(=O)(=O)O3)CC1	2170 nM		
COc1ccc(CN(CCO)Cc2nn(-c3ccccc3F)c3c2CCS(=O)(=O)O3)cc1OC	560 nM	5.5%	
O=S1(=O)CCc2c(CN(CCO)Cc3ccc(Cl)cc3Cl)nn(-c3ccccc3F)c2O1	90 nM	1.8%	
O=S1(=O)CCc2c(CN3CCN(Cc4ccccc4)CC3)nn(-c3ccccc3Cl)c2O1	460 nM		
O=S1(=O)CCc2c(-c3ccc(Br)cc3)nn(-c3ccccc3F)c2O1	470 nM		
CN1CCN(Cc2nn(-c3ccccc3Cl)c3c2CCS(=O)(=O)O3)CC1	2220 nM		
O=S1(=O)CCc2c(-c3ccc(F)cc3)nn(-c3ccccc3Cl)c2O1	130 nM		
O=S1(=O)CCc2c(CN(CCO)Cc3cccc(F)c3)nn(-c3ccccc3F)c2O1	90 nM	5%	
CCN(Cc1ccc(Cl)cc1)Cc1nn(-c2ccccc2F)c2c1CCS(=O)(=O)O2	40 nM	4.2%	
CCN(Cc1ccccc1)Cc1nn(-c2ccccc2Cl)c2c1CCS(=O)(=O)O2	50 nM		
Cc1ccc(CN(CCO)Cc2nn(-c3ccccc3F)c3c2CCS(=O)(=O)O3)cc1	170 nM	5.2%	
O=S1(=O)CCc2c(C3CC3)nn(-c3cccc(F)c3)c2O1	370 nM		
O=S1(=O)CCc2c(CN3CCN(Cc4ccccc4)CC3)nn(-c3ccccc3F)c2O1	680 nM		

Structure (SMILES)	IC50 (Cholinesterase [1])	inhibition [2]	further results
O=S1(=O)CCc2c(-c3ccc(Cl)cc3)nn(-c3ccccc3F)c2O1	200 nM		
O=S1(=O)CCc2c(CN(CCO)Cc3ccc(Br)cc3)nn(-c3ccccc3F)c2O1	7.7 nM	22.2%	Activity (L02 [5]): 95.3%; viability at 25 µM [6]: 49.6%; inhibition [7]: Active; Activity (PC-12): Dose-dependent effect; Activity (HepG2 [8]): 82.8%; logD at 48 h [4]: 1.93; Activity (HepG2 [9]): Non-Toxic; viability at […] [10]: 40.9%; Selectivity Index [11]: > 2000; Ki (Cholinesterase [12]): 24 nM; inhibition at 20 min, 20 µM [3]: 43.3%; Activity (L02 [13]): Non-Toxic
O=S1(=O)CCc2c(CN3CCOCC3)nn(-c3ccccc3F)c2O1	150 nM		
O=S1(=O)CCc2c(-c3ccc(F)cc3)nn(-c3ccccc3F)c2O1	160 nM		
O=S1(=O)CCc2c(C3CC3)nn(-c3ccccc3Cl)c2O1	180 nM		
O=S1(=O)CCc2c(CN(CCO)Cc3ccccc3)nn(-c3ccccc3F)c2O1	40 nM	5.4%	logD at 48 h [4]: 2.05
O=S1(=O)CCc2c(CN(CCO)Cc3ccc(Cl)cc3)nn(-c3ccccc3F)c2O1	90 nM	10.2%	
COCCN(Cc1ccc(F)cc1)Cc1nn(-c2ccccc2F)c2c1CCS(=O)(=O)O2	110 nM	6.3%	
CN(Cc1ccccc1)Cc1nn(-c2ccccc2F)c2c1CCS(=O)(=O)O2	80 nM		logD at 48 h [4]: 1.78
O=S1(=O)CCc2c(CN(CCO)Cc3ccc(F)cc3)nn(-c3ccccc3F)c2O1	8.3 nM	5.5%	logD at 48 h [4]: 2.42
O=S1(=O)CCc2c(-c3ccccc3)nn(-c3ccccc3F)c2O1	180 nM		
COCCN(Cc1ccc(Br)cc1)Cc1nn(-c2ccccc2F)c2c1CCS(=O)(=O)O2	150 nM	4.8%	
O=S1(=O)CCc2c(CN(CCO)Cc3ccccc3)nn(-c3ccccc3Cl)c2O1	40 nM		
O=S1(=O)CCc2c(-c3ccccc3)nn(-c3ccccc3Cl)c2O1	170 nM		
O=S1(=O)CCc2c(C3CC3)nn(-c3cccc(Cl)c3)c2O1	700 nM		
O=S1(=O)CCc2c(-c3ccc(Br)cc3)nn(-c3ccccc3Cl)c2O1	3690 nM		
O=S1(=O)CCc2c(CCl)nn(-c3ccccc3Cl)c2O1	200 nM		
COc1ccc(CN(CCO)Cc2nn(-c3ccccc3F)c3c2CCS(=O)(=O)O3)cc1	260 nM	3.2%	
CCN(Cc1ccc(Br)cc1)Cc1nn(-c2ccccc2F)c2c1CCS(=O)(=O)O2	70 nM	12.9%	
O=S1(=O)CCc2c(CN3CCOCC3)nn(-c3ccccc3Cl)c2O1	410 nM		
Cc1nn(-c2ccccc2F)c2c1CCS(=O)(=O)O2	1190 nM		
CN(Cc1ccccc1)Cc1nn(-c2ccccc2Cl)c2c1CCS(=O)(=O)O2	70 nM		
COCCN(Cc1ccccc1)Cc1nn(-c2ccccc2F)c2c1CCS(=O)(=O)O2	240 nM	2.3%	
CN(Cc1ccc(Cl)cc1)Cc1nn(-c2ccccc2F)c2c1CCS(=O)(=O)O2	20 nM	6.1%	
